The target of test [1] is Protein-tyrosine kinase 6 (Homo sapiens) (UniProt Q13882). Nature of the test: Inhibition of PTK6 at 1 uM. The method in brief: (§1)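 Kinase selectivity panel reported as percent inhibition of each kinase at a single test-compound concentration. Values are means of at least two experiments.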
Test [2] deals with Receptor-type tyrosine-protein kinase FLT3 (Homo sapiens) (UniProt P36888). Nature of the test: Inhibition of FLT3 at 1 uM. The method in brief:
as §1

A short description of test [3]: Inhibition of basal ERK phosphorylation in human MALME-3M cells. The class given is cell-based.
Test [4] has as its target Tyrosine-protein kinase Fgr (Homo sapiens) (UniProt P09769). Nature of the test: Inhibition of FGR at 1 uM. The method in brief:
as §1

In test [5] the target is Tyrosine-protein kinase Srms (Homo sapiens) (UniProt Q9H3Y6). Nature of the test: Inhibition of SRMS at 1 uM. The method in brief:
as §1

For test [6], the target named is Proto-oncogene tyrosine-protein kinase Src (Homo sapiens) (UniProt P12931). Nature of the test: Inhibition of SRC at 1 uM. In a few lines: as §1
For test [7], the target named is T1, Aurora kinase A (Homo sapiens) (UniProt O14965).
T1 sequence (whole entry): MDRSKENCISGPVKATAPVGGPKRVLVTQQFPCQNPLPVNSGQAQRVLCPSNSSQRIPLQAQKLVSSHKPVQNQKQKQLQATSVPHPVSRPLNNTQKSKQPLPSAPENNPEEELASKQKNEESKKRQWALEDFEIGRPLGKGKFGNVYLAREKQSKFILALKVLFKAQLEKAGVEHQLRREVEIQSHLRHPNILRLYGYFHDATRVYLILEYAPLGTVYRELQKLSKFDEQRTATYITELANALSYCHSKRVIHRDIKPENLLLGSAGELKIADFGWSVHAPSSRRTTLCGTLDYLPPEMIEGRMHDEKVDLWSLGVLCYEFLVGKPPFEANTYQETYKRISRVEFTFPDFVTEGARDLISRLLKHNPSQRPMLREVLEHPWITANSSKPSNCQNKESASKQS
Nature of the test: Inhibition of aurora A at 1 uM. In a few lines:
as §1

The target of test [8] is Tyrosine-protein kinase Lck (Homo sapiens) (UniProt P06239). Nature of the test: Inhibition of LCK at 1 uM. In a few lines: as §1
Test [9] addresses Serine/threonine-protein kinase B-raf (Homo sapiens, UniProt P15056, V600E). Nature of the test: Inhibition of full length B-Raf V600E mutant.

Here are results for three molecules from ChEMBL document CHEMBL1821716, “Pyrazolopyridine inhibitors of B-RafV600E. Part 2: structure-activity relationships” (Bioorg Med Chem Lett, 2011).

In general, inhibition refers to the relative decrease from the control value, in per cent. The IC50 is the point on the concentration scale where inhibition reaches its midpoint. A lower IC50 goes with greater potency.

Chain of Receptor-type tyrosine-protein kinase FLT3 (Homo sapiens) (P36888 whole entry): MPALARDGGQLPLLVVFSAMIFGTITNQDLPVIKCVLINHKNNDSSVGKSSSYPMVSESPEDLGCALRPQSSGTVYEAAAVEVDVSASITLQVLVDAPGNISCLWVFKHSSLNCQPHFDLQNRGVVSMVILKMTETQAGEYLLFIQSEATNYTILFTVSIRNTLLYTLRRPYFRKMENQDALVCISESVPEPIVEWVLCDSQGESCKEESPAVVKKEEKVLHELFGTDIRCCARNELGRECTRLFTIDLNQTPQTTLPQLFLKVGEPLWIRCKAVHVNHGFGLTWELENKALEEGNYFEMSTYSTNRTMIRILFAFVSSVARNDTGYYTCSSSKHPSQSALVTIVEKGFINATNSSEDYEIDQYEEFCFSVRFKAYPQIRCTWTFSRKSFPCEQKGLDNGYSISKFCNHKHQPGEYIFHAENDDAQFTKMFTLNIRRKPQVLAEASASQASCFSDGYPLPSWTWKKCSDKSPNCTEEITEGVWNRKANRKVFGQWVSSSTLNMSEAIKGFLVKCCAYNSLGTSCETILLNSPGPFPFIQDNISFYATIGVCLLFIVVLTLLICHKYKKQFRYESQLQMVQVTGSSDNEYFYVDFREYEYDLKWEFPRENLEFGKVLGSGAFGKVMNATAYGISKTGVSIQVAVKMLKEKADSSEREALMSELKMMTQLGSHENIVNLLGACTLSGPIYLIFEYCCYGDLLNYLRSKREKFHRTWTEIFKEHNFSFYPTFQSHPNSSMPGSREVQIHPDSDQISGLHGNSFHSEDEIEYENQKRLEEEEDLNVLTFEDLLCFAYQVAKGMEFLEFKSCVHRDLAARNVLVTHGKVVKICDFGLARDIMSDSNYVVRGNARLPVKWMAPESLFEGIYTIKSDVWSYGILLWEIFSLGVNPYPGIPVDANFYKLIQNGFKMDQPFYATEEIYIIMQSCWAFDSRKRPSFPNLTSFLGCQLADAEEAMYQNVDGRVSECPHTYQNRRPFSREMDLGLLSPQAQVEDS
Chain of Proto-oncogene tyrosine-protein kinase Src (Homo sapiens) (P12931 2-536 limits assumed): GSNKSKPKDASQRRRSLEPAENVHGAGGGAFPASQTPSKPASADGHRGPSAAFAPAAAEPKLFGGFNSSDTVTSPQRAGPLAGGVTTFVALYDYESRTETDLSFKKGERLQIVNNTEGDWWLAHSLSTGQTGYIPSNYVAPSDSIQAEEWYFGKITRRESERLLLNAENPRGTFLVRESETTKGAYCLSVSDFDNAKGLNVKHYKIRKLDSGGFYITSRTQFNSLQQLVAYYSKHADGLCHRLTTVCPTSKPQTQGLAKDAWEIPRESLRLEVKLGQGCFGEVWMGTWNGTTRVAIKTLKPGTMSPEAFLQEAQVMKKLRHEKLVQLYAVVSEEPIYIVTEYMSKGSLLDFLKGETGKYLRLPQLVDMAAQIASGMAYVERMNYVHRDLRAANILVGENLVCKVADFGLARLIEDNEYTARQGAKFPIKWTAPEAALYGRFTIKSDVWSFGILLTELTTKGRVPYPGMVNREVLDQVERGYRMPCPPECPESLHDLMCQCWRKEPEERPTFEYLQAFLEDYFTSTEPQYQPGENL
Chain of Tyrosine-protein kinase Lck (Homo sapiens) (P06239 2-509 limits assumed): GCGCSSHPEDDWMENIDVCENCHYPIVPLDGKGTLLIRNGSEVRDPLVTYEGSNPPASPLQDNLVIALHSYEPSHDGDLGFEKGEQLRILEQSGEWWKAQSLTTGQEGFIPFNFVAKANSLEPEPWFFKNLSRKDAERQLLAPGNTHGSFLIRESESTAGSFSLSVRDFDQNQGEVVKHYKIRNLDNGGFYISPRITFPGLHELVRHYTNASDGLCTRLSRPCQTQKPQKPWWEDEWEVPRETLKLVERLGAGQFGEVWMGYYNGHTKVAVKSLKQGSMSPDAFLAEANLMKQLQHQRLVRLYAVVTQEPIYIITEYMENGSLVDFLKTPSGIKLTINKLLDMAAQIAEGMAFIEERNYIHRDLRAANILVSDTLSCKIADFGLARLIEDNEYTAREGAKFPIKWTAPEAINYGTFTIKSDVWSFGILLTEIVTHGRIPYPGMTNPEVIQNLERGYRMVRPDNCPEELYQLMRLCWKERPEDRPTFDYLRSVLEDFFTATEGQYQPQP
Chain of Tyrosine-protein kinase Fgr (Homo sapiens) (P09769 2-529 limits assumed): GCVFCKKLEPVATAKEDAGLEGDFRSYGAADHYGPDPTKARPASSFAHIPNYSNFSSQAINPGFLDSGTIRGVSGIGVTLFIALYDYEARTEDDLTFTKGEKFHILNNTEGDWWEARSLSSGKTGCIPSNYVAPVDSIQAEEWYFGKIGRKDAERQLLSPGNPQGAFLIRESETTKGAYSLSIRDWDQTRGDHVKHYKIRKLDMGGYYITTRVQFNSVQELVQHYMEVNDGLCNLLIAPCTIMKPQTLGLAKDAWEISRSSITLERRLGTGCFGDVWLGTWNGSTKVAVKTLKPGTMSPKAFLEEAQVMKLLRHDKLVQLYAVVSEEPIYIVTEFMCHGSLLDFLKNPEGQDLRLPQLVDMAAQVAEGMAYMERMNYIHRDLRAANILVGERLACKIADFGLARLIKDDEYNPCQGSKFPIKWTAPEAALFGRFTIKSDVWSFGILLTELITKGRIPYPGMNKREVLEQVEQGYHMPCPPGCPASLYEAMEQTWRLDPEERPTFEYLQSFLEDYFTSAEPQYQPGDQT
Chain of Protein-tyrosine kinase 6 (Homo sapiens) (Q13882 whole entry, looked up): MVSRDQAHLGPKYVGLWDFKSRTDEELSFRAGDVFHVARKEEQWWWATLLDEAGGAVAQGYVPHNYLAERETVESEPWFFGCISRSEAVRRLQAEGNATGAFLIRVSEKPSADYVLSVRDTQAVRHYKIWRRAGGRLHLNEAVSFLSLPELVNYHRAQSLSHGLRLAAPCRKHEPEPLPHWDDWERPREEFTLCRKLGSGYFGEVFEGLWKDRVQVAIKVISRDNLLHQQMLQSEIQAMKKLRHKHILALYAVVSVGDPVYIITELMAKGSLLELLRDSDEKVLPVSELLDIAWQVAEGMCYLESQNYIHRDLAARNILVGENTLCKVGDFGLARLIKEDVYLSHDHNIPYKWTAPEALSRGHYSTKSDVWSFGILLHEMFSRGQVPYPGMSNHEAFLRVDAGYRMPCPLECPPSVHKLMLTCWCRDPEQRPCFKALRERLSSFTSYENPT
Chain of Tyrosine-protein kinase Srms (Homo sapiens) (Q9H3Y6 whole entry): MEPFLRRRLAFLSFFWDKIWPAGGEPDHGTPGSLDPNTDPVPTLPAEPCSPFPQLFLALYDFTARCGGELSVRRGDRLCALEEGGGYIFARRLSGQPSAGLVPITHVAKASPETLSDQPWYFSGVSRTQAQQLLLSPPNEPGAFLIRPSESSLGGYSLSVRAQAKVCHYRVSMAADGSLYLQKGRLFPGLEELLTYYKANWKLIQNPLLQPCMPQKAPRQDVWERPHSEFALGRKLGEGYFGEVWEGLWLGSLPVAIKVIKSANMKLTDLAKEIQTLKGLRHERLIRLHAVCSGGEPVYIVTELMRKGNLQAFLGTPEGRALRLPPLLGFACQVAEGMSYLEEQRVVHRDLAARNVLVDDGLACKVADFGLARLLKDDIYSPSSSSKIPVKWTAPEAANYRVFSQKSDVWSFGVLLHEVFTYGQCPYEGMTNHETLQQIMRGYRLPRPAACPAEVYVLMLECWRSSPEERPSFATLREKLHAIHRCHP
Chain of Serine/threonine-protein kinase B-raf (P15056 2-766 V600E limits assumed): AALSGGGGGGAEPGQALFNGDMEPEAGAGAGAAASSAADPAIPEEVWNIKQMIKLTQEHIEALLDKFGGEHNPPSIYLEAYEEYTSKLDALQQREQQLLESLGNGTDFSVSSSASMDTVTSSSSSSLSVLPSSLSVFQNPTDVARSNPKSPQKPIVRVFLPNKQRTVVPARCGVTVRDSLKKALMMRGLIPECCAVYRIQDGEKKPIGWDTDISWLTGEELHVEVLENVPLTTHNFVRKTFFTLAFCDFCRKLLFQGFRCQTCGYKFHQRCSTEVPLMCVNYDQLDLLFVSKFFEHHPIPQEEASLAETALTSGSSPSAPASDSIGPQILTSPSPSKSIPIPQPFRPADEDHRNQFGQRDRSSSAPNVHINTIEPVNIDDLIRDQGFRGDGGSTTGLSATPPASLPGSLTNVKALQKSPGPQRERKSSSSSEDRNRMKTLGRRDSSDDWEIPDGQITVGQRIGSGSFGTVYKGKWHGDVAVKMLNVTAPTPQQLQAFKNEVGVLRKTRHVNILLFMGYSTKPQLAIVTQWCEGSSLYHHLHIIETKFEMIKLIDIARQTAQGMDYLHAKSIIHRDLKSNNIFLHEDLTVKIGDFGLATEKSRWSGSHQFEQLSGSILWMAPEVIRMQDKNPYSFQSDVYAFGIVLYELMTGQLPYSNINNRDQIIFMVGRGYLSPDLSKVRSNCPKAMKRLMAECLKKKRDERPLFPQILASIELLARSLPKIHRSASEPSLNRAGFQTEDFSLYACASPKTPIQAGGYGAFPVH

With `CCCS(=O)(=O)Nc1ccc(F)c(C(=O)Nc2cnc3[nH]nc(OC)c3c2)c1F`, the inhibition in test [1] is 83%; in test [2] it was 52%; in test [4] it was 88%; in [5], 94%; in test [6], 22%; in test [7] it was 1%. Besides, the inhibition in test [8] stood at 56%. In test [3], this molecule gave a 50% inhibitory concentration (IC50) of 19 nM.
Turning to `COc1n[nH]c2ncc(NC(=O)c3c(F)ccc(NS(=O)(=O)c4cccc(F)c4)c3F)cc12`, the 50% inhibitory concentration (IC50) amounted to 0.7 nM in test [9] and 12 nM in test [3]. The inhibition was 101% in test [1]; 77% in test [2]; 98% in test [4]; 98% in test [5]; 77% in test [6]; 52% in test [7]. Besides, in test [8], the inhibition is 96%.
With `COc1n[nH]c2ncc(NC(=O)c3c(F)ccc(NS(=O)(=O)N4CCCC4)c3F)cc12`, the IC50 in test [9] worked out at 8.6 nM; in test [3], 18 nM. The inhibition in test [1] stood at 105%; in [2], 85%; in [4], 101%; in test [5] it was 105%; in test [6], 52%; in test [7] it was 47%. Moreover, in test [8], the inhibition was found to be 90%.
